# Experimental data published in ChEMBL document CHEMBL1121913, “Inactivation of liver alcohol dehydrogenases and inhibition of ethanol metabolism by ambivalent active-site-directed reagents” (J Med Chem, 1981).
# Assays:
# Mus musculus [1] = test: In vivo inhibition of recovery of rotarod performance in mice at a dose of 0.48 mM/kg; assay type: functional
# In short: (§1)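 Mice trained to hang on a 2-cm rod rotating at 7 rpm, two 15-min periods. Reagent given ip 22 h before ethanol 3 g/kg; five mice per dose, five vehicle controls. Impairment = 100(15 − minutes on rod)/15, probit-transformed; t1/2 for regaining 50% performance by regression. Inhibition = [t1/2(treated) − t1/2(control)]/t1/2(treated).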
# [2] = Toxic effect in mice was determined in vivo; assay type: toxicity, organism-based; details: mouse
# In short: (§2)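 Male Swiss-Webster mice (20–25 g); single i.p. dose of compound suspended in sterile 0.9% saline. Acute lethality scored over 24 h; LD₅₀ with limits at p ≤ 0.05 from three doses on 15 mice.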
# Mus musculus [3] = test: In vivo inhibition of rate of ethanol metabolism in mice at dose 0.48 mmol/kg; assay type: functional
# In short: (§3)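 Mice (male Swiss-Webster, fed) dosed ip with reagent in saline 22–24 h before ethanol 3 g/kg ip. Tail-vein blood (5 µL) deproteinized with Ba(OH)₂/ZnSO₄, 1-propanol internal standard, analyzed by GC with flame-ionization detection. Elimination slope fitted excluding absorption (1–2 h), multiplied by r (dose / theoretical zero-time blood level) to give metabolic rate. Four or five mice per group.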
# [4] = Toxic effect in rats was determined in vivo; assay type: toxicity, organism-based; details: rat
# In short: (§4)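 Male Sprague-Dawley rats (160–200 g), two per dose; single i.p. dose of compound suspended in sterile 0.9% saline. Acute lethality scored over 24 h after dosing.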
# Mus musculus [5] = test: In vivo inhibition of ADH activity in mice liver at a dose of 0.48 mmol/kg; assay type: functional
# In short: (§5)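 Male Swiss-Webster mice (20–25 g), fed, given one ip dose of reagent suspended in sterile 0.9% saline, then ethanol 3 g/kg ip (40% w/v in saline) 22–24 h later. Liver removed once blood ethanol approached zero, chilled, homogenized, clarified by centrifugation. ADH activity taken as initial-velocity difference, ethanol/NAD⁺ assay minus same assay with 10 mM pyrazole, per mg protein. Four or five mice per group.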
# Rattus norvegicus [6] = test: In vivo inhibition of ADH activity in rat liver at a dose of 0.48 mM/kg; assay type: functional
# In short: (§6)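 Fed male Sprague-Dawley rats (160–200 g) received a single ip saline-suspended reagent dose, then ethanol 2 g/kg ip (40% w/v in saline) 22–24 h afterwards. Liver excised when blood ethanol neared zero, homogenized on ice, centrifuged. Activity = initial rate with ethanol and NAD⁺ minus rate in control assay containing 10 mM pyrazole, expressed per mg protein. Two rats per experiment.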
# Rattus norvegicus [7] = test: In vivo inhibition of rate of ethanol metabolism in rats at dose 0.48 mmol/kg; assay type: functional
# In short: (§7)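 Rats (male Sprague-Dawley, fed) pretreated ip with reagent suspended in saline 22–24 h before ethanol 2 g/kg ip. Serial 5 µL tail-vein samples, Ba(OH)₂/ZnSO₄ deproteinization with 1-propanol internal standard, GC-FID. Metabolic rate = blood-ethanol decline slope × ratio of dose to extrapolated zero-time blood level. Two rats per experiment.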
# [8] = target: T1, Alcohol dehydrogenase (Equus caballus) (UniProt P00327+P00328); test: The compound was tested for the ability to inactivate horse liver alcohol dehydrogenase in the presence of 1 mM NAD+; second order rate constant M-1 min-1
# [9] = target: T1, Alcohol dehydrogenase (Equus caballus); test: The compound was tested for the ability to inactivate horse liver alcohol dehydrogenase in the presence of 1 mM NAD+k
# [10] = The compound was tested for the ability to inactivate rat liver alcohol dehydrogenase in the presence of 1 mM NAD+K
# In short: (§8)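 Rat liver enzyme purified 15-fold ((NH₄)₂SO₄ 35–75%, DEAE-cellulose). Inactivation with 0.2 mM reagent, 0.1 M pyrophosphate buffer pH 8, 25 °C, enzyme near 0.2 mg/mL; NAD⁺ preincubated 1 min with enzyme before reagent addition. Apparent second-order constants computed on assumption of first-order dependence on reagent.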
# [11] = target: T2, Alcohol dehydrogenase (Homo sapiens) (UniProt P07327+P08319+P00325+P00326+P40394+P11766+P28332); test: The compound was tested for the ability to inactivate human liver alcohol dehydrogenase in the absence of NAD+K
# In short: (§9)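 Human liver ADH, purified on carboxymethyl- and DEAE-cellulose plus (NH₄)₂SO₄ (60%) with 5% ethanol throughout, ethanol dialysed out. Inactivation at 25 °C in 0.1 M Na₂P₂O₇, pH 8, enzyme about 0.2 mg/mL, 0.2 mM reagent; NAD⁺ added 1 min before reagent where used. Apparent second-order constant calculated assuming first order in reagent.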
# [12] = The compound was tested for the ability to inactivate mouse liver alcohol dehydrogenase in the absence of NAD+K
# In short: (§10)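 Mouse liver ADH, fourfold purified ((NH₄)₂SO₄ 45–65% cut, DEAE-cellulose), incubated at about 0.2 mg/mL with 0.2 mM reagent in 0.1 M Na₂P₂O₇ pH 8, 25 °C; coenzyme, when present, added 1 min before inactivator. Apparent second-order rate constant derived assuming reaction first order in reagent.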
# [13] = target: T1, Alcohol dehydrogenase (Equus caballus); test: The compound was tested for the ability to inactivate horse liver alcohol dehydrogenase in the absence of NAD+k
# [14] = The compound was tested for the ability to inactivate rat liver alcohol dehydrogenase in the absence of NAD+K; in short: as §8
# [15] = target: T2, Alcohol dehydrogenase (Homo sapiens); test: The compound was tested for the ability to inactivate human liver alcohol dehydrogenase in the presence of 1 mM NAD+k; in short: as §9
# [16] = target: T1, Alcohol dehydrogenase (Equus caballus); test: The compound was tested for the ability to inactivate horse liver alcohol dehydrogenase in the presence of 1 mM NAD+(K
# [17] = target: T2, Alcohol dehydrogenase (Homo sapiens); test: The compound was tested for the ability to inactivate human liver alcohol dehydrogenase in the presence of 1 mM NAD+K; in short: as §9
# Rattus norvegicus [18] = test: Percent inhibition of rate of ethanol metabolism in rats at dose 0.13 mmol/kg; assay type: functional; in short: as §7
# Mus musculus [19] = test: (§11) Percent inhibition of rate of ethanol metabolism in mice at dose 0.13 mmol/kg; assay type: functional; in short: as §3
# [20] = Toxic effect in rats; assay type: toxicity, organism-based; details: rat, in vivo; in short: as §4
# Mus musculus [21] = test: Percent inhibition of recovery of rotarod performance in mice at dose 0.13 mmol/kg; assay type: functional; in short: as §1
# [22] = (§12) The compound was tested for the ability to inactivate horse liver alcohol dehydrogenase in the presence of 0.2 mM NAD+K
# [23] = target: T1, Alcohol dehydrogenase (Equus caballus); test: as §12
# [24] = (§13) Percent inhibition of Alcohol dehydrogenase activity in rat liver at dose 0.13 mmol/kg; assay type: tissue-based
# In short: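 Male Sprague-Dawley rats (160–200 g), two per experiment; compound suspended in sterile 0.9% saline, single i.p. dose 22–24 h before i.p. ethanol 2 g/kg (40% w/v in saline). Tail-vein blood ethanol by GC (1-propanol internal standard); elimination rate = β slope × dose/extrapolated zero-time level. Liver ADH afterwards: homogenate activity with ethanol/NAD⁺ minus 10 mM pyrazole control, per mg protein.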
# [25] = The compound was tested for the ability to inactivate mouse liver alcohol dehydrogenase in the presence of 1 mM NAD+K; in short: as §10
# [26] = Percent inhibition of Alcohol dehydrogenase activity in mice liver at dose 0.13 mmol/kg; assay type: tissue-based; in short: as §5
# [27] = target: T1, Alcohol dehydrogenase (Equus caballus); test: The compound was tested for the ability to inactivate horse liver alcohol dehydrogenase in the absence of NAD+(K
# [28] = Toxic effect in mice; assay type: toxicity, organism-based; details: mouse, in vivo; in short: as §2
# [29] = target: T1, Alcohol dehydrogenase (Equus caballus); test: The compound was tested for the ability to inactivate horse liver alcohol dehydrogenase in the presence of 1 mM NAD+K
# [30] = as §11; details: in the assay text read “0.48 mmol/kg” for “0.13 mmol/kg”; in short: as §3
# [31] = as §13; assay type: tissue-based; in short: as §6; remark: listed apart in the source
# [32] = target: T2, Alcohol dehydrogenase (Homo sapiens); test: The compound was tested for the ability to inactivate human liver alcohol dehydrogenase in the absence of NAD+(K; in short: as §9
# [33] = target: T2, Alcohol dehydrogenase (Homo sapiens); test: The compound was tested for the ability to inactivate human liver alcohol dehydrogenase in the presence of 1 mM NAD+(K; in short: as §9
# [34] = target: T1, Alcohol dehydrogenase (Equus caballus); test: The compound was tested for the ability to inactivate horse liver alcohol dehydrogenase in the presence of 0.2 mM NAD+(K
# [35] = The compound was tested for the ability to inactivate rat liver alcohol dehydrogenase in the presence of NAD+K; in short: as §8
# [36] = system: Alcohol dehydrogenase (Equus caballus); test: The compound was tested for the ability to inactivate horse liver alcohol dehydrogenase in the presence of 0.2 mM NAD+K
# [37] = system: Alcohol dehydrogenase (Homo sapiens); test: The compound was tested for the ability to inactivate human liver alcohol dehydrogenase in the presence of 0.2 mM NADH(K
Structure (SMILES),Rate constant [9],Rate constant [10],Rate constant [11],Rate constant [12],Rate constant [13],Rate constant [14],Rate constant [15],Rate constant [23],Rate constant [25],also measured
CC(=O)Nc1ccc(CCCC(N)=O)cc1,,,,,,,,,,Inhibition (Mus musculus [1]): 60%; LD50 [2]: > 480 µmol/kg; inhibition in vivo at 480 µmol/kg (Mus musculus [3]): 60%; LD50 [4]: > 480 µmol/kg; inhibition in vivo at 480 µmol/kg (Mus musculus [5]): 43%; Inhibition (Rattus norvegicus [6]): 8%; inhibition in vivo at 480 µmol/kg (Rattus norvegicus [7]): 0%; Activity [8]: 1500
O=C(O)CBr,0.0015 M⁻¹ s⁻¹,0.0133 M⁻¹ s⁻¹,0.0133 M⁻¹ s⁻¹,0.163 M⁻¹ s⁻¹,0.138 M⁻¹ s⁻¹,0.217 M⁻¹ s⁻¹,,,,
O=C(O)CCCCCCCNC(=O)CBr,0.12 M⁻¹ s⁻¹,0.0667 M⁻¹ s⁻¹,0.112 M⁻¹ s⁻¹,0.0817 M⁻¹ s⁻¹,0.105 M⁻¹ s⁻¹,0.2 M⁻¹ s⁻¹,0.833 M⁻¹ s⁻¹,,,
O=C(O)CCCCCCNC(=O)CBr,0.00833 M⁻¹ s⁻¹,0.0133 M⁻¹ s⁻¹,0.112 M⁻¹ s⁻¹,0.127 M⁻¹ s⁻¹,0.0983 M⁻¹ s⁻¹,0.183 M⁻¹ s⁻¹,0.138 M⁻¹ s⁻¹,,,
NC(=O)CCCc1ccc(NC(=O)CBr)cc1,,1.17 M⁻¹ s⁻¹,0.09 M⁻¹ s⁻¹,0.6 M⁻¹ s⁻¹,,0.583 M⁻¹ s⁻¹,,2.67 M⁻¹ s⁻¹,1 M⁻¹ s⁻¹,Rate constant [16]: 3.17 M⁻¹ s⁻¹; Rate constant [17]: 5.33 M⁻¹ s⁻¹; inhibition in vivo at 130 µmol/kg (Rattus norvegicus [18]): 26%; inhibition in vivo at 130 µmol/kg (Mus musculus [19]): 20%; LD50 [20]: 130 µmol/kg; inhibition in vivo at 130 µmol/kg (Mus musculus [21]): 58%; Rate constant [22]: 2.67 M⁻¹ s⁻¹; inhibition [24]: 21%; inhibition [26]: 21%; Rate constant [27]: 0.667 M⁻¹ s⁻¹; LD50 [28]: 210 µmol/kg
O=C(O)CCCCCCCCCCCNC(=O)CBr,0.0533 M⁻¹ s⁻¹,0.0167 M⁻¹ s⁻¹,2.33 M⁻¹ s⁻¹,0.717 M⁻¹ s⁻¹,2 M⁻¹ s⁻¹,0.317 M⁻¹ s⁻¹,5.33 M⁻¹ s⁻¹,,,
O=C(O)CCCCCCCCNC(=O)CBr,0.0817 M⁻¹ s⁻¹,0.2 M⁻¹ s⁻¹,0.383 M⁻¹ s⁻¹,0.0817 M⁻¹ s⁻¹,0.167 M⁻¹ s⁻¹,0.2 M⁻¹ s⁻¹,4 M⁻¹ s⁻¹,,,
CS(=O)(=O)OCC(=O)Nc1ccc(CCCC(N)=O)cc1,,,,,,,,0.217 M⁻¹ s⁻¹,,Rate constant [29]: 0.4 M⁻¹ s⁻¹; inhibition [30]: 43%; inhibition in vivo at 130 µmol/kg (Rattus norvegicus [18]): 15%; LD50 [20]: > 480 µmol/kg; inhibition in vivo at 130 µmol/kg (Mus musculus [21]): 70%; inhibition [31]: 35%; inhibition [26]: 38%; LD50 [28]: > 480 µmol/kg
NC(=O)CCCc1ccc(NC(=O)CCl)cc1,,,,,,,,0.0267 M⁻¹ s⁻¹,,Rate constant [29]: 0.0417 M⁻¹ s⁻¹
O=C(O)CCCc1ccc(NC(=O)CBr)cc1,2 M⁻¹ s⁻¹,0.533 M⁻¹ s⁻¹,,0.633 M⁻¹ s⁻¹,1.67 M⁻¹ s⁻¹,,,0.25 M⁻¹ s⁻¹,0.233 M⁻¹ s⁻¹,Rate constant [32]: 0.183 M⁻¹ s⁻¹; inhibition in vivo at 130 µmol/kg (Rattus norvegicus [18]): 24%; Rate constant [33]: 2.33 M⁻¹ s⁻¹; Rate constant [34]: 0.25 M⁻¹ s⁻¹; Rate constant [35]: 0.533 M⁻¹ s⁻¹; Rate constant [36]: 0.25 M⁻¹ s⁻¹; inhibition [31]: 27%; Rate constant [37]: 0.085 M⁻¹ s⁻¹
O=C(CBr)Nc1ccc(Oc2ccc(C(=O)O)cc2)cc1,0.283 M⁻¹ s⁻¹,0.383 M⁻¹ s⁻¹,0.433 M⁻¹ s⁻¹,2.88 M⁻¹ s⁻¹,5.33 M⁻¹ s⁻¹,1.15 M⁻¹ s⁻¹,4.83 M⁻¹ s⁻¹,,0.183 M⁻¹ s⁻¹,
O=C(O)CCCCCCCCCCNC(=O)CBr,0.05 M⁻¹ s⁻¹,0.0667 M⁻¹ s⁻¹,3.83 M⁻¹ s⁻¹,0.147 M⁻¹ s⁻¹,0.717 M⁻¹ s⁻¹,0.152 M⁻¹ s⁻¹,23.3 M⁻¹ s⁻¹,,,
O=C(CBr)Nc1ccc(-c2ccc(C(=O)O)cc2)cc1,0.4 M⁻¹ s⁻¹,0.417 M⁻¹ s⁻¹,0.833 M⁻¹ s⁻¹,0.717 M⁻¹ s⁻¹,2.33 M⁻¹ s⁻¹,0.483 M⁻¹ s⁻¹,58.3 M⁻¹ s⁻¹,,0.105 M⁻¹ s⁻¹,
